Measurements reported in ChEMBL document CHEMBL1649062, “Integration of lead optimization with crystallography for a membrane-bound ion channel target: discovery of a new class of AMPA receptor positive allosteric modulators” (J Med Chem, 2011).
≈ marks a conversion by molar mass, not a printed value.

Tests used:
Glutamate receptor 2 [1] = target: T1, Glutamate receptor 2 (Homo sapiens, UniProt P42262); test: Allosteric modulation of human recombinant GluA2 receptor flip isoform expressed in HEK293 cells assessed as potentiation of glutamate-induced calcium influx by Fluo-4/FLIPR method relative to cyclothiazide; type: cell-based
In short: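 Stable GluA2 flip (unedited) cells seeded to confluence 2-3 days before assay; washed in HEPES buffer (145 NaCl, 5 KCl, 2 CaCl2, 1 MgCl2, 5.5 glucose, pH 7.3), loaded with 2 μM Fluo4-AM 60 min at room temperature. FLIPR dual addition: compound 5 min before 100 μM glutamate; fluorescence rise expressed against maximal cyclothiazide response, fitted pEC50 and Asym max; n ≥ 3.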

Cytochrome P450 2D6 = Cytochrome P450 2D6 (Homo sapiens, UniProt P10635); test: Inhibition of human CYP2D6 by fluorescence assay; type: ADME
In short: (§1)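 Recombinant human CYP bactosomes (0.1 mg/mL) in 50 mM potassium phosphate pH 7.4, preincubated 10 min at 37 °C with test compound (0.1-10 μM, 7 concentrations) and fluorogenic substrate. Substrates: ethoxyresorufin 0.5 μM (1A2), FCA 50 μM (2C9), BMC 10 μM (2C19), MMC 10 μM (2D6), DEF 1 μM or 7-BQ 25 μM (3A4). Reaction started with NADPH regenerating system; metabolite formation read over 10 min. IC50 from percent of control rate; miconazole control; triplicate.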

[2] = Distribution coefficient, log D of the compound; type: physicochemical; settings: octanol/water
[3] = Kinetic solubility of the compound in phosphate buffered saline of pH 7.4; type: physicochemical
In short: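 Kinetic solubility: 10 mM DMSO stock, 5 μL diluted to 100 μL with pH 7.4 phosphate-buffered saline, equilibrated 1 h at room temperature, filtered, filtrate quantified by calibrated flow-injection chemiluminescent nitrogen detection.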

Glutamate receptor 2 [4] = target: T1, Glutamate receptor 2; test: Allosteric modulation of human recombinant GluA2 receptor flip isoform expressed in HEK293 cells assessed as potentiation of glutamate-induced calcium influx by Fluo-4/FLIPR method; type: cell-based
In short: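 Stable GluA2 flip (unedited) cell line grown in DMEM/F12 with 10% FBS and seeded to confluence 2-3 days before use. Cells washed in HEPES buffer (pH 7.3) and loaded with 2 μM Fluo-4 AM for 60 min at room temperature. On FLIPR, compound was added 5 min before 100 μM glutamate. pEC50 and asymptotic maximum are relative to the maximal response to cyclothiazide, n ≥ 3.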

Cytochrome P450 1A2 = target: T2, Cytochrome P450 1A2 (Homo sapiens, UniProt P05177); test: Inhibition of human CYP1A2 by fluorescence assay; type: ADME; in short: as §1
T2 sequence (P05177 whole entry): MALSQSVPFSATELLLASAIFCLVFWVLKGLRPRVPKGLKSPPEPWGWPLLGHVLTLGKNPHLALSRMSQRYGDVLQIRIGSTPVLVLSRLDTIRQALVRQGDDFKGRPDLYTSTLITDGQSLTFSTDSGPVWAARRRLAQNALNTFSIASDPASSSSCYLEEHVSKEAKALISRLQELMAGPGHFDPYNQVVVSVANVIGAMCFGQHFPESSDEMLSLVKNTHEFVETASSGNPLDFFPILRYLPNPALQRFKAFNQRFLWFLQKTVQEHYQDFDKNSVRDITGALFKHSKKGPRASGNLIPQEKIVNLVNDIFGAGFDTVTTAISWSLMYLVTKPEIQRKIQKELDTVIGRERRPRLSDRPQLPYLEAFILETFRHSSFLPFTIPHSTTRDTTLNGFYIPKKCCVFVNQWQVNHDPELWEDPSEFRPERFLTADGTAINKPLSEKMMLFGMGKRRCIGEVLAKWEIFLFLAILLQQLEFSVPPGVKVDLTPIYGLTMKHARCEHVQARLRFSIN

[5] = AUC ( 0 to t) in rat at 3 mg/kg, po; type: ADME, organism-based, Plasma; design: dose 3 mg/kg, route oral; settings: plasma
[6] = Plasma protein binding in rat at 3 mg/kg, po; type: ADME, organism-based; design: dose 3 mg/kg, route oral; settings: read-out: PPB (converted)
[7] = Clearance in rat at 3 mg/kg, po; type: ADME, organism-based; design: dose 3 mg/kg, route oral; settings: in vivo
In short: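 Rats dosed orally at 3 mg/kg; blood sampled via the hepatic portal vein and heart. Estimated clearance derived from in vivo hepatic extraction, taking rat liver blood flow as 85 (mL/min)/kg.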

in vivo = settings: rat, brain, po, 3 mg/kg
[8] = Apparent permeability of the compound; type: ADME; settings: not told
In short: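 Artificial membrane permeability: donor holds 10 mM sample in pH 7.05 phosphate buffer with 0.5% hydroxypropylcyclodextrin. Membrane is 1.8% phosphatidylcholine and 1% cholesterol in decane. Donor and acceptor concentrations measured by LCMS after 3 h at room temperature; permeability expressed in nm/s.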

Cytochrome P450 2C9 = Cytochrome P450 2C9 (Homo sapiens, UniProt P11712); test: Inhibition of human CYP2C9 by fluorescence assay; type: ADME; in short: as §1
[9] = Cmax in rat at 3 mg/kg, po; type: ADME, organism-based; design: dose 3 mg/kg, route oral; settings: in vivo
[10] = Inhibition of human CYP450 by fluorescence assay; type: ADME
In short: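 Recombinant human CYP1A2, 2C9, 2C19, 2D6 and 3A4 bactosomes (0.1 mg/mL protein) preincubated 10 min at 37 °C in 50 mM potassium phosphate pH 7.4 with test compound (0.1–10 μM, methanol 3–4.5% final) and fluorogenic probe: ethoxyresorufin 0.5 μM (1A2), FCA 50 μM (2C9), BMC 10 μM (2C19), MMC 10 μM (2D6), DEF 1 μM or 7-BQ 25 μM (3A4). NADPH-regenerating system added; fluorescent metabolite read 10 min; rate as % control; IC50 fitted; triplicate.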

Cytochrome P450 3A4 = Cytochrome P450 3A4 (Homo sapiens, UniProt P08684); test: Inhibition of human CYP3A4 by fluorescence assay; type: ADME; in short: as §1
Cytochrome P450 2C19 = Cytochrome P450 2C19 (Homo sapiens, UniProt P33261); test: Inhibition of human CYP2C19 by fluorescence assay; type: ADME; in short: as §1
Sequence of Cytochrome P450 2C19 (P33261 whole entry): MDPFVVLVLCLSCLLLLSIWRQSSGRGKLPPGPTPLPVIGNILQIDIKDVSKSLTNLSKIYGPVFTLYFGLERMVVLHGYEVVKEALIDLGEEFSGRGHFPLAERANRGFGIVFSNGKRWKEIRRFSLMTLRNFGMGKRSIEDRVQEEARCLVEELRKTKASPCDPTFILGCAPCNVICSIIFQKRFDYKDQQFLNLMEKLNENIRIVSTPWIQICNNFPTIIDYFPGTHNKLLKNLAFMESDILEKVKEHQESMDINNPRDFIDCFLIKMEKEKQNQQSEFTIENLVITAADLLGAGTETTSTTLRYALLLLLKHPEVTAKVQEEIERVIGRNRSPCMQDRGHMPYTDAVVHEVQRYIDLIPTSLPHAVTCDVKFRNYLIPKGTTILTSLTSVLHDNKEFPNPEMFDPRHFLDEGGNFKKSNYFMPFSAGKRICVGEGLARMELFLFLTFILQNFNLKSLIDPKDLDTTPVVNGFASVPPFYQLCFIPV

Sequence of Cytochrome P450 2C9 (P11712 whole entry): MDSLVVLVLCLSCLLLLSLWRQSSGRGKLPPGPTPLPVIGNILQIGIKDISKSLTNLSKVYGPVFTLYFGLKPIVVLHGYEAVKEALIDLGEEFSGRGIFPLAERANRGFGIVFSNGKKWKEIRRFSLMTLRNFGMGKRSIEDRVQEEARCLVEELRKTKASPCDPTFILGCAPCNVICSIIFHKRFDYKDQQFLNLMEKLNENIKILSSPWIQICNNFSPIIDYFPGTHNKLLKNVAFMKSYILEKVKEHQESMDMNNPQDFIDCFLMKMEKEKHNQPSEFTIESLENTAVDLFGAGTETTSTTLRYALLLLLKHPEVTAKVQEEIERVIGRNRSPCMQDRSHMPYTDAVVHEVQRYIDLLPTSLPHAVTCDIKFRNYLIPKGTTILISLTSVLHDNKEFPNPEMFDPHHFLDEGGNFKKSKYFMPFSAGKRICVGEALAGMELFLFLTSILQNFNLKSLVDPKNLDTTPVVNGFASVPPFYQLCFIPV
T1 sequence (P42262 whole entry, canonical isoform): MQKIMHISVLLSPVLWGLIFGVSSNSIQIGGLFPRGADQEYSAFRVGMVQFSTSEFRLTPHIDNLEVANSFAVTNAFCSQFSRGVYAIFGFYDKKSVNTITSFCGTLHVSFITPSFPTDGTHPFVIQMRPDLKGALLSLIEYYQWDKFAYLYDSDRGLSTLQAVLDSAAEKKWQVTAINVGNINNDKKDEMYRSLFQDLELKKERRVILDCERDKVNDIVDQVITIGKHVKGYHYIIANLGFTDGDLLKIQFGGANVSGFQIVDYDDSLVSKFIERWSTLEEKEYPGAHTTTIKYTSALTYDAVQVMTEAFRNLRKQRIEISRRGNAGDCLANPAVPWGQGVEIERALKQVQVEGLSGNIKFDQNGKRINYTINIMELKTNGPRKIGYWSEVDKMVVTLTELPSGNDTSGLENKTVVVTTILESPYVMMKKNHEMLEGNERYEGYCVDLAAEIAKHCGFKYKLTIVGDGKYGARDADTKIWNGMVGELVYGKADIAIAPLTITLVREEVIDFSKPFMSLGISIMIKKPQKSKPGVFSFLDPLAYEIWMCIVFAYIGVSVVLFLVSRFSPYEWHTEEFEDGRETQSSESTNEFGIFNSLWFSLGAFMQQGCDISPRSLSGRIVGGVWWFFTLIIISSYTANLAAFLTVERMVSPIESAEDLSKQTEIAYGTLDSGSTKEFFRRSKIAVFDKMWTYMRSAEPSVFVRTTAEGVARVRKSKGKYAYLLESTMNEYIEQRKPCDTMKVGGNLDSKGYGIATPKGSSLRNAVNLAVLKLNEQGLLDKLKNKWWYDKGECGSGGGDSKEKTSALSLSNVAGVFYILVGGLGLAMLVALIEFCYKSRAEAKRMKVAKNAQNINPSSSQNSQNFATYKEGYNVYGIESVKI
Sequence of Cytochrome P450 2D6 (P10635 whole entry): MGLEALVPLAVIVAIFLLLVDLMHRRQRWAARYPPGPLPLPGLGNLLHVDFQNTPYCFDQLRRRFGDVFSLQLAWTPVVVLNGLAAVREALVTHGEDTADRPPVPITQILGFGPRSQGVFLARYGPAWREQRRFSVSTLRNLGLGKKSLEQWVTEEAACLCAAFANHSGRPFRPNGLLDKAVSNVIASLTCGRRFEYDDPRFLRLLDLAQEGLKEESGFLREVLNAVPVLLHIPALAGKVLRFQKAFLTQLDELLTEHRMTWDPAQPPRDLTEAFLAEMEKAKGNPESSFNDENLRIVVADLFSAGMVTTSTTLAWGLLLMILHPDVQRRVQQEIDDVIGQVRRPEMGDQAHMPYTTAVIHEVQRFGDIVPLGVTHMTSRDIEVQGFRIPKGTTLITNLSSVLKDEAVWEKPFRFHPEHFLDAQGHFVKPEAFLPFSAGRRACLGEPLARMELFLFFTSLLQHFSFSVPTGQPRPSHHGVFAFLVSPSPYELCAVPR
Sequence of Cytochrome P450 3A4 (P08684 whole entry): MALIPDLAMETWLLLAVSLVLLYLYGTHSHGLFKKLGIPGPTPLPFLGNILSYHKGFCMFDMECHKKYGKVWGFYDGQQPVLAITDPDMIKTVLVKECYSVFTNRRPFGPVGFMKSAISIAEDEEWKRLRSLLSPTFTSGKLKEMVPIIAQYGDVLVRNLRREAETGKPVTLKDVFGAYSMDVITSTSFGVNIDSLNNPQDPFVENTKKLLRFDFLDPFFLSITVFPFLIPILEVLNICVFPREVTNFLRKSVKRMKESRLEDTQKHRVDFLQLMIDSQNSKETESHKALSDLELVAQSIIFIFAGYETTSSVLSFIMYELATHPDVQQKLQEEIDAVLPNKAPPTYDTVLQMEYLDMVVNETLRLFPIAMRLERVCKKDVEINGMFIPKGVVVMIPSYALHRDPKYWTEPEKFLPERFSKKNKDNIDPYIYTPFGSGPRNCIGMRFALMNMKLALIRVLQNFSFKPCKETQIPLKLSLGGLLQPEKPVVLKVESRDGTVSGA

Row | SMILES | Activity (Glutamate receptor 2 [1]) [%] | IC50 (Cytochrome P450 2D6) [µM] | logD [2] | solubility kinetic [3] [µg/mL] | EC50 (Glutamate receptor 2 [4]) [µM] | IC50 (Cytochrome P450 1A2) [µM] | AUC(0-t) [5] [ng·h/mL] | fraction unbound [6] | CL/F [7] [mL/min/kg] | Kp (in vivo) | Papp [8] [×10⁻⁶ cm/s] | IC50 (Cytochrome P450 2C9) [µM] | Cmax [9] [ng/mL] | IC50 [10] [µM] | IC50 (Cytochrome P450 3A4) [µM] | IC50 (Cytochrome P450 2C19) [µM]
1 | CS(=O)(=O)c1ccc(-n2nc(C(F)(F)F)c3c2CCCC3)cc1 | 83 | 6 | 3.4 | 13 (≈ 37.8 µM) | 31.6 | 4 |  |  |  |  |  |  |  |  |  | 
2 | O=C1CCCN1Cc1ccc(-n2nc(C(F)(F)F)c3c2CCCC3)cc1F | 112 |  | 3.3 | 88 (≈ 231 µM) | 1 | 2 | 331 | 0.011 | 47 | 1.3 | 42 | 9 | 167 |  |  | 
3 | CC(=O)c1ccc(-n2nc(C(F)(F)F)c3c2CCCC3)cc1 | 94 |  | 3 | 13 (≈ 42.2 µM) | 31.6 | 0.1 |  |  |  |  |  | 4 |  |  |  | 
4 | CC(=O)N(C)Cc1ccc(-n2nc(C(F)(F)F)c3c2CCCC3)cc1 | 94 |  | 1.3 |  | 2 |  |  |  |  |  |  |  |  |  |  | 
5 | CC(C)S(=O)(=O)NCc1ccc(-n2nc(C(F)(F)F)c3c2CCCC3)cc1 | 79 |  | 2.8 | 11 (≈ 27.4 µM) | 10 |  |  |  |  |  |  |  |  | > 10 |  | 
6 | O=C(C(F)c1ccc(-n2nc(C(F)(F)F)c3c2CCCC3)cc1)N1CCCC1 (stereo unspecified) | 98 |  | 3.4 | 124 (≈ 314 µM) | 31.6 |  |  |  |  |  |  |  |  | > 10 |  | 
7 | CC(=O)NCc1ccc(-n2nc(C(F)(F)F)c3c2CCCC3)cc1 | 79 |  |  | 47 (≈ 139 µM) | 1.26 |  |  |  |  |  |  |  |  | > 10 |  | 
8 | O=C(c1ccc(-n2nc(C(F)(F)F)c3c2CCCC3)cc1)N1CCCCC1 | 100 |  | 1.6 | 16 (≈ 42.4 µM) | > 100 |  |  |  |  |  |  |  |  |  |  | 
9 | CC(=O)Cc1ccc(-n2nc(C(F)(F)F)c3c2CCCC3)cc1 | 111 | ≤ 1 | 3 | 44 (≈ 137 µM) | 3.98 | ≤ 1 |  |  |  |  |  | ≤ 1 |  | ≤ 1 | ≤ 1 | 2
10 | CN(Cc1ccc(-n2nc(C(F)(F)F)c3c2CCCC3)cc1)S(C)(=O)=O | 102 |  | 3.3 | 15 (≈ 38.7 µM) | 20 |  |  |  |  |  |  |  |  | > 10 |  | 
11 | CN(CCc1ccccc1)C(=O)c1ccc(-n2nc(C(F)(F)F)c3c2CCCC3)cc1 | 84 |  | 3 | 57 (≈ 133 µM) | 39.8 |  |  |  |  |  |  | 1 |  |  |  | 3
12 | O=C(N1CCCC1)C(F)(F)c1ccc(-n2nc(C(F)(F)F)c3c2CCCC3)cc1 | 94 |  | 3.4 | 124 (≈ 300 µM) | 20 |  |  |  |  |  |  | 4 |  |  |  | 
